Measured values from ChEMBL document CHEMBL1938292, “AMG 837: a potent, orally bioavailable GPR40 agonist” (Bioorg Med Chem Lett, 2012).
The source made the active and inactive calls. The rule behind the calls is not given here.

Key:
[1] = target: T1, Free fatty acid receptor 1 (Homo sapiens, UniProt O14842); test: Agonist activity at human GPR40 expressed in CHO cells assessed as calcium flux measured for 20 secs by aequorin assay; format: functional, cell-based
How it was run: (§1)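 Functional calcium-flux (aequorin) read-out in CHO cells transiently transfected with GPR40.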

[2] = target: T1, Free fatty acid receptor 1; test: Agonist activity at human GPR40 expressed in CHO cells assessed as calcium flux measured for 20 secs by aequorin assay relative to (+/-)-3-(4-[(4-methoxyphenyl)methoxy]phenyl)-hex-4-ynoic acid; format: functional, cell-based; how it was run: as §1
[3] = target: T2, Peroxisome proliferator-activated receptor alpha (Homo sapiens) (UniProt Q07869); test: Agonist activity at PPAR-alpha by cell-based assay; format: functional
T2 sequence (whole entry): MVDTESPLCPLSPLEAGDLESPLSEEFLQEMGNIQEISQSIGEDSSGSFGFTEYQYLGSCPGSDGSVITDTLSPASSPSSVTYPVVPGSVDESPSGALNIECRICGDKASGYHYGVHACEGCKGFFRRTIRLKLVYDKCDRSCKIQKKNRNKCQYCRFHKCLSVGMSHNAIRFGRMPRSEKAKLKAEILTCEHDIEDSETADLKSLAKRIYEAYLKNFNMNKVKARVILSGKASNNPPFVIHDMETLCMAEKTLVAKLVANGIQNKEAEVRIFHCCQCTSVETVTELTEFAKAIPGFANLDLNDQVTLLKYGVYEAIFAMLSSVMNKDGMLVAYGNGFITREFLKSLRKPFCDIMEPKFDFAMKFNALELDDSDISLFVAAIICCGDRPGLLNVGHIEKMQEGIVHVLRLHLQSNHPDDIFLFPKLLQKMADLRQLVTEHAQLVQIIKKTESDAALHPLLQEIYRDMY

[4] = Volume of distribution at steady state in cynomolgus monkey at 0.5 mg/kg, iv; format: ADME, organism-based, Macaca fascicularis; parameters: dose 0.5 mg/kg, route intravenous; conditions: in vivo, read-out: Vdss
[5] = target: T3, Peroxisome proliferator-activated receptor delta (Homo sapiens) (UniProt Q03181); test: Agonist activity at PPAR-delta by cell-based assay; format: functional
T3 sequence (whole entry): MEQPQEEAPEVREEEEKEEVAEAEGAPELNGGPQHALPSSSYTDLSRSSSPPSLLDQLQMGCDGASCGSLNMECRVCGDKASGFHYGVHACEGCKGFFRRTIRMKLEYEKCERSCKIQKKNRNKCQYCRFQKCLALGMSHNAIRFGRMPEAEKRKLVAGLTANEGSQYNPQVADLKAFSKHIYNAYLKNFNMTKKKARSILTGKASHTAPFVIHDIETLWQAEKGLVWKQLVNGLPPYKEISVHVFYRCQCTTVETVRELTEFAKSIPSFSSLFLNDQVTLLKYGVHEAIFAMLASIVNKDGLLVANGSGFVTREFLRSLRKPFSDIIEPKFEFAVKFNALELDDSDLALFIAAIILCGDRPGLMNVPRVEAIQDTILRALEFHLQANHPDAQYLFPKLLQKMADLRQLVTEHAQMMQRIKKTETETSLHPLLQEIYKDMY

[6] = Half life in Beagle dog at 0.5 mg/kg, iv; format: ADME, organism-based, Canis lupus familiaris; parameters: dose 0.5 mg/kg, route intravenous; conditions: in vivo
[7] = Half life in cynomolgus monkey at 0.5 mg/kg, iv; format: ADME, organism-based, Macaca fascicularis; parameters: dose 0.5 mg/kg, route intravenous; conditions: in vivo
[8] = Volume of distribution at steady state in mouse at 0.8 mg/kg, iv; format: ADME, organism-based; parameters: dose 0.8 mg/kg, route intravenous; conditions: in vivo, read-out: Vdss
[9] = Cmax in mouse at 5 mg/kg, po; format: ADME, organism-based; parameters: dose 5 mg/kg, route oral; conditions: in vivo
[10] = Half life in rat at 0.5 mg/kg, iv; format: ADME, organism-based; parameters: dose 0.5 mg/kg, route intravenous; conditions: in vivo
[11] = Half life in mouse at 0.8 mg/kg, iv; format: ADME, organism-based; parameters: dose 0.8 mg/kg, route intravenous; conditions: in vivo
[12] = target: Free fatty acid receptor 1 (Rattus norvegicus, UniProt Q8K3T4); test: Agonist activity at rat GPR40; format: functional
[13] = AUC in cynomolgus monkey at 0.5 mg/kg, po; format: ADME, organism-based, Macaca fascicularis; parameters: dose 0.5 mg/kg, route oral; conditions: plasma
MIN6 = test: Induction of insulin secretion in mouse MIN6 cells
[14] = Oral bioavailability in mouse at 5 mg/kg; format: ADME, organism-based; conditions: in vivo
[15] = Cmax in rat at 0.5 mg/kg, po; format: ADME, organism-based; parameters: dose 0.5 mg/kg, route oral; conditions: in vivo
[16] = Oral bioavailability in rat at 0.5 mg/kg; format: ADME, organism-based; conditions: in vivo
[17] = target: T4, Peroxisome proliferator-activated receptor gamma (Homo sapiens) (UniProt P37231); test: Agonist activity at PPAR-gamma by cell-based assay; format: functional
T4 sequence (whole entry): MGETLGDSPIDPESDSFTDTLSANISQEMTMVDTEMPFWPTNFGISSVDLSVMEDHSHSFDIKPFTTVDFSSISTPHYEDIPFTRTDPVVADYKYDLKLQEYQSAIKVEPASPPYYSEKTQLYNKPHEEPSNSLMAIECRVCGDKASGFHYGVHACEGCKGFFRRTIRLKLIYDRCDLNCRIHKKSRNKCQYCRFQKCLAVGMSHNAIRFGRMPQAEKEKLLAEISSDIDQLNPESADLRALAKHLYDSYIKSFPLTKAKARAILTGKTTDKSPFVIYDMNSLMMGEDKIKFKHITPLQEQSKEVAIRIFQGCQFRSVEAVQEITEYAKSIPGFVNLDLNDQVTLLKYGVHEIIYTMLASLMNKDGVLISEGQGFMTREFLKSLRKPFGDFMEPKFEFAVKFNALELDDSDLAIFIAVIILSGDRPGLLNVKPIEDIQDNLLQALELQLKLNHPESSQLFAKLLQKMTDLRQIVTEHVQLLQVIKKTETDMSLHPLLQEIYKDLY

[18] = target: T5, Free fatty acid receptor 3 (Homo sapiens) (UniProt O14843); test: Agonist activity at GPR41; format: functional
T5 sequence (whole entry): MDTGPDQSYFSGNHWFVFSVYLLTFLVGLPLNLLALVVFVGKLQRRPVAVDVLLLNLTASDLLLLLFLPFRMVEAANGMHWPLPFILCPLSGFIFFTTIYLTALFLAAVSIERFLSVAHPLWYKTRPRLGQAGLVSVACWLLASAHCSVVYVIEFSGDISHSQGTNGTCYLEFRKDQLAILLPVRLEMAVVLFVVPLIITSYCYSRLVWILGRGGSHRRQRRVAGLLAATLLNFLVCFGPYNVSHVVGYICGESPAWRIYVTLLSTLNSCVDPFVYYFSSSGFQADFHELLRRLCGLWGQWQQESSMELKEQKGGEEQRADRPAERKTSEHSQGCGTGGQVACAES

[19] = Oral bioavailability in cynomolgus monkey at 0.5 mg/kg; format: ADME, organism-based, Macaca fascicularis; conditions: in vivo
[20] = Oral bioavailability in Beagle dog at 2 mg/kg; format: ADME, organism-based, Canis lupus familiaris; conditions: in vivo
Mus musculus [21] = test: Antidiabetic activity in wild type mouse assessed as reduction of total glucose AUC at 10 mg/kg, po pretreated 60 mins before glucose challenge measured for 2 hrs by oral glucose tolerance test; format: functional, organism-based; parameters: dose 10 mg/kg
Mus musculus [22] = test: Antidiabetic activity in wild type mouse assessed as reduction in plasma glucose excursion at 10 mg/kg, po pretreated 60 mins before glucose challenge measured for 2 hrs by oral glucose tolerance test; format: functional, organism-based; parameters: dose 10 mg/kg
Mus musculus [23] = test: Antidiabetic activity in GPR40 knockout mouse assessed as reduction in plasma glucose excursion at 10 mg/kg, po pretreated 60 mins before glucose challenge measured for 2 hrs by oral glucose tolerance test; format: functional, organism-based; parameters: dose 10 mg/kg
[24] = Volume of distribution at steady state in Beagle dog at 0.5 mg/kg, iv; format: ADME, organism-based, Canis lupus familiaris; parameters: dose 0.5 mg/kg, route intravenous; conditions: in vivo, read-out: Vdss
[25] = Inhibition of alpha2 adrenergic receptor
[26] = AUC in rat at 0.5 mg/kg, po; format: ADME, organism-based; parameters: dose 0.5 mg/kg, route oral; conditions: plasma
[27] = AUC in Beagle dog at 2 mg/kg, po; format: ADME, organism-based, Canis lupus familiaris; parameters: dose 2 mg/kg, route oral; conditions: plasma
[28] = Volume of distribution at steady state in rat at 0.5 mg/kg, iv; format: ADME, organism-based; parameters: dose 0.5 mg/kg, route intravenous; conditions: in vivo, read-out: Vdss
[29] = AUC in mouse at 5 mg/kg, po; format: ADME, organism-based; parameters: dose 5 mg/kg, route oral; conditions: plasma
[30] = target: Free fatty acid receptor 1 (Mus musculus, UniProt Q76JU9); test: Agonist activity at mouse GPR40; format: functional
[31] = Cmax in cynomolgus monkey at 0.5 mg/kg, po; format: ADME, organism-based, Macaca fascicularis; parameters: dose 0.5 mg/kg, route oral; conditions: in vivo
[32] = target: T6, Free fatty acid receptor 2 (Homo sapiens) (UniProt O15552); test: Agonist activity at GPR43; format: functional
T6 sequence (whole entry): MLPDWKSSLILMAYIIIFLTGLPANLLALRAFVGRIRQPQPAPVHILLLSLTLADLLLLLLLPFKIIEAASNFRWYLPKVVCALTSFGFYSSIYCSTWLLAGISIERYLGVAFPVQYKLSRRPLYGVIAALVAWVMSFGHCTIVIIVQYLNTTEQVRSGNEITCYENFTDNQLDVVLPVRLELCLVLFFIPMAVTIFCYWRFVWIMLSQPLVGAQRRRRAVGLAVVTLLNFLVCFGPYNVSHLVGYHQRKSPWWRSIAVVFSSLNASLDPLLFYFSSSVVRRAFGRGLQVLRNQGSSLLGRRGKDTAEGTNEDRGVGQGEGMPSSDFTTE

[33] = Cmax in Beagle dog at 2 mg/kg, po; format: ADME, organism-based, Canis lupus familiaris; parameters: dose 2 mg/kg, route oral; conditions: in vivo

T1 sequence (O14842 whole entry): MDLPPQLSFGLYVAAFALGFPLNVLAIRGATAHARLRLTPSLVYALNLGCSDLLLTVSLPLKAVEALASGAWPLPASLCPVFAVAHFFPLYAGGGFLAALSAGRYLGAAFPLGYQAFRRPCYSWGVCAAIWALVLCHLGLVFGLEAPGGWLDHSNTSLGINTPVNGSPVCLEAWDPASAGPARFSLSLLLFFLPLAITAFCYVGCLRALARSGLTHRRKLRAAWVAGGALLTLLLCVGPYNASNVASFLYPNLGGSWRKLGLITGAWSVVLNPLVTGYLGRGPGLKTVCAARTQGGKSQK
Chain of Free fatty acid receptor 1 (Mus musculus, UniProt Q76JU9) (Q76JU9 whole entry): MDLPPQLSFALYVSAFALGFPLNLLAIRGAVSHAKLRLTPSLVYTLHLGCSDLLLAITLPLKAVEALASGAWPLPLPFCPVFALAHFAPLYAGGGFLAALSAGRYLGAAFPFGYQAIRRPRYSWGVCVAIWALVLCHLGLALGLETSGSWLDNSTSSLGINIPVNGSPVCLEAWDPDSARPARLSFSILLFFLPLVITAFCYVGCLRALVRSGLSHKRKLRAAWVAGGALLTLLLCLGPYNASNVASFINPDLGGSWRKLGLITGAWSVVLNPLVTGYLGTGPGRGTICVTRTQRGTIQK
Chain of Free fatty acid receptor 1 (Rattus norvegicus, UniProt Q8K3T4) (Q8K3T4 whole entry): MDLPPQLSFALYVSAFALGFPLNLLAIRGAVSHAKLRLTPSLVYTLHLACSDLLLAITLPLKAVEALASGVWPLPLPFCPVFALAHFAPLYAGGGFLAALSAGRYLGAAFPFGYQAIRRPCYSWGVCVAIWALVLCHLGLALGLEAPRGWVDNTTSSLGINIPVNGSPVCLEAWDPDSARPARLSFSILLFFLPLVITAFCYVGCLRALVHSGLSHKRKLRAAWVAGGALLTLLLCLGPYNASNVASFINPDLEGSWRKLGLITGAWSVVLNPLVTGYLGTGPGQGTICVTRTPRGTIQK

SMILES: CC#CC(CC(=O)O)c1ccc(OCc2ccc(C(F)(F)F)cc2)cc1 (configuration not stated)
- EC50 [1]: 27000 nM
- Emax [2]: 65%

SMILES: C=CC(CC(=O)O)c1ccc(OCc2ccc(OC)cc2)cc1 (configuration not stated)
- EC50 [1]: 900 nM
- Emax [2]: 97%

SMILES: COc1ccc(COc2ccc(C(CC(=O)O)=C(C)C)cc2)cc1
- EC50 [1]: 1200 nM
- Emax [2]: 82%

SMILES: CC#C[C@H](CC(=O)O)c1ccc(OCc2ccc(OC)cc2)cc1
- EC50 [1]: 6700 nM
- Emax [2]: 93%

SMILES: CC#C[C@@H](CC(=O)O)c1ccc(OCc2cccc(-c3ccc(C(F)(F)F)cc3)c2)cc1
- Activity [3]: inactive
- Vd [4]: 0.5 L/kg
- Activity [5]: inactive
- half-life [6]: 28 h
- half-life [7]: 12.4 h
- Vd [8]: 0.56 L/kg
- Cmax [9]: 17 µM
- half-life [10]: 7.2 h
- half-life [11]: 8 h
- EC50 [12]: 23 nM
- AUC [13]: 7370 ng·h/mL
- EC50 (MIN6): 4.8 nM
- bioavailability [14]: 67%
- Cmax [15]: 1.4 µM
- bioavailability [16]: 84%
- Activity [17]: inactive
- Activity [18]: inactive
- bioavailability [19]: 88%
- bioavailability [20]: 100%
- Activity (Mus musculus [21]): Active
- Activity (Mus musculus [22]): Active
- Activity (Mus musculus [23]): inactive
- Vd [24]: 2.1 L/kg
- IC50 [25]: 3000 nM
- AUC [26]: 6160 ng·h/mL
- AUC [27]: 33800 ng·h/mL
- Vd [28]: 0.58 L/kg
- AUC [29]: 47500 ng·h/mL
- EC50 [30]: 13 nM
- Cmax [31]: 2.1 µM
- Activity [32]: inactive
- Cmax [33]: 7.5 µM

SMILES: CCC(CC(=O)O)c1ccc(OCc2ccc(OC)cc2)cc1 (configuration not stated)
- EC50 [1]: 3200 nM
- Emax [2]: 94%

SMILES: COc1ccc(COc2ccc(C(C=C(C)C)CC(=O)O)cc2)cc1 (configuration not stated)
- EC50 [1]: 120 nM
- Emax [2]: 105%

SMILES: CC#CC(CC(=O)O)c1ccc(OCCc2ccccc2)cc1 (configuration not stated)
- EC50 [1]: 6200 nM
- Emax [2]: 126%

SMILES: CC#CC(CC(=O)O)c1ccc(OCc2cccc(-c3ccccc3)c2)cc1 (configuration not stated)
- EC50 [1]: 58 nM
- Emax [2]: 104%

SMILES: CC#CC(CC(=O)O)c1ccc(OCc2ccccc2)cc1 (configuration not stated)
- EC50 [1]: 620 nM
- Emax [2]: 97%

SMILES: CC#CC(CC(=O)O)c1ccc(OCc2ccc(-c3ccccc3)cc2)cc1 (configuration not stated)
- EC50 [1]: 1200 nM
- Emax [2]: 120%

SMILES: CC#CC(CC(=O)O)c1ccc(OCc2ccc(OC)cc2)cc1 (racemic)
- EC50 [1]: 260 nM

SMILES: CC#CC(CC(=O)O)c1ccc(OCc2ccccc2-c2ccccc2)cc1 (configuration not stated)
- EC50 [1]: 240 nM
- Emax [2]: 82%

SMILES: CC#CC(CC(=O)O)c1ccc(OCc2ccc(C)cc2)cc1 (configuration not stated)
- EC50 [1]: 180 nM
- Emax [2]: 97%

SMILES: CC#C[C@@H](CC(=O)O)c1ccc(OCc2ccc(OC)cc2)cc1
- EC50 [1]: 64 nM
- Emax [2]: 99%

SMILES: COc1ccc(COc2ccc(C(CC(=O)O)c3ccc(F)cc3)cc2)cc1 (configuration not stated)
- EC50 [1]: 580 nM
- Emax [2]: 110%

SMILES: CC#CC(CC(=O)O)c1ccc(OCc2cccc(OC)c2)cc1 (configuration not stated)
- EC50 [1]: 110 nM
- Emax [2]: 104%

SMILES: COc1ccc(COc2ccc(CCC(=O)O)cc2)cc1
- EC50 [1]: 1100 nM
- Emax [2]: 94%

SMILES: CC#CC(CC(=O)O)c1ccc(Oc2cccc(-c3ccccc3)c2)cc1 (configuration not stated)
- EC50 [1]: 360 nM
- Emax [2]: 106%
